The source of these data is paper PMC4317570 (Cell metabolism, 2015).

In assay [1] the target is T1, RORγ (Mus musculus, UniProt P51450).
T1 sequence (P51450 267-516 limits assumed): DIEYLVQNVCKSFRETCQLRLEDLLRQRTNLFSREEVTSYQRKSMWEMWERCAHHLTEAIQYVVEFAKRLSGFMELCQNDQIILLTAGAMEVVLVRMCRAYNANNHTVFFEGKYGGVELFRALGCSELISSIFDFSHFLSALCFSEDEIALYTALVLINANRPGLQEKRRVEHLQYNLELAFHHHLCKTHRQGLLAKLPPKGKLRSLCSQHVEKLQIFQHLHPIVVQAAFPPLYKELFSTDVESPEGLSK
Nature of the assay: RORγ reporter assay in mammalian cells. The format is cell-based. The following applies: mammalian cells (HEK293T). Summed up:
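HEK293T cells are co-transfected with a RORγ-gal4 fusion plus a GAL4 UAS firefly luciferase reporter (luc2p) and exposed to test compound. Luciferase activity is the read-out. Data are averages of technical triplicates ± standard deviation, representative of n=6 experiments. Statistics use two-tailed unpaired Student's t-test on aggregated experiments.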
Background: A reporter such as luciferase makes a cellular process visible.

Assay [2] has as its system RORγ LBD. Nature of the assay: Fluorescein-NCOA2 coactivator peptide recruitment, fluorescence polarization. Particulars: fluoresceinated NCOA2 peptide, holo vs apo receptor. It is filed as biochemical. A general note: In fluorescence polarisation assays a small probe gives low polarisation when free and higher when bound to something large.
The subject of assay [3] is RORγ LBD. Kind of assay: CD thermal denaturation of RORγ LBD, apo vs holo. Particulars: holo vs apo receptor. The format is binding.
The test system of assay [4] is Sc4mol-/- naïve CD4+ T cells. Kind of assay: Th17 cell polarization of RORγt-cre Sc4mol-/- naïve CD4+ T cells. It is filed as cell-based, mouse.
Assay [5] relates to RORγ reporter activity in SXLT cells. Nature of the assay: Full length RORγ reporter. Particulars: media supplemented with compound, Fdft1-/- SXLT cells. The format is cell-based. The gist of the method: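 Fdft1−/− SXLT cells are transfected with a full-length RORγ construct driving a firefly luciferase reporter from an endogenous Il-23r enhancer element. Test compound is added to the medium, and luciferase activity is read. Data are technical triplicates ± standard deviation, representative of n=4 experiments. Comparison is by two-tailed unpaired Student's t-test on aggregated experiments.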

The target in assay [6] is RORγ (Mus musculus, UniProt P51450). Nature of the assay: RORγ-gal4/UAS luciferase reporter in insect cells grown in sterol-free CDM. The format is cell-based. The gist of the method: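 Drosophila Kc167 cells are kept in continuous culture in lipid-free chemically defined medium: 40% Grace's medium, 10% Murashige–Skoog micronutrients, 1% NEAS, 1 mM pyruvate, 2% ITS-A and 1% Pluronic F-68. Cells are transiently transfected with RORγ-gal4 plus a UAS luc2p firefly luciferase reporter (minimal hsp70 promoter), then treated with test compound. EC50 is derived from reporter activity. Each compound is tested at least twice in technical triplicates ± standard deviation.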

Assay [7] relates to RORγ LBD. Kind of assay: Competition binding with fluorescein-labeled 25-hydroxycholesterol. Particulars: recombinant RORγ.
Assay [8] concerns RORγ reporter activity in U937ROR cells. The format is cell-based. The following applies: media supplemented with exogenous cholesterol.

As a reminder, the EC50 is the concentration at which the effect is half-maximal.

For `CC(C)=CCCC(C)C1CCC2(C)C3=CCC4C(C)(CO)C(O)CCC4(C)C3CCC12C` (stereo not drawn) [4α–hydroxymethyl,4β,14α-dimethyl-cholesta-7,24-dien-3-ol], the “RORγ reporter activity in mammalian cells” value at RORγ [1] is given as “no activity”.

For the compound `CC(C)=CCC[C@@H](C)[C@H]1CC[C@H]2C3=C(CC[C@]12C)[C@@]1(C)CCC(O)[C@@](C)(C(=O)O)C1CC3` (stereo partly drawn) [4ACD8, 4α–carboxy, 4β-methyl-cholesta-8,24-dien-3-ol], at RORγ [1], the “RORγ reporter activity in mammalian cells” value is listed as “specific agonist activity”. The “Co-activator peptide recruitment to RORγ” value in the assay with RORγ LBD [2] is “promoted co-activator peptide recruitment”. Further, the “Thermal stability of the RORγ LBD” value in the assay with RORγ LBD [3] is “increased the thermal stability”. In assay [4] (1 μM added to media), the “Th17 cell differentiation in Sc4mol-/- naïve CD4+ T cells” value is reported as “rescues Th17 cell differentiation”. For `CC(C)=CCC/C(C)=C/CC/C(C)=C/CC/C=C(\C)CC/C=C(\C)CCC=C(C)C` [squalene], the “Rescue of full length RORγ reporter activity in SXLT cells” value in assay [5] was “partially rescue”. Consider `CC(C)=CCC[C@@H](C)[C@H]1CC[C@@]2(C)C3=CCC4[C@](C)(C=O)C(O)CC[C@]4(C)[C@H]3CC[C@]12C` (stereo partly drawn) [4α–formyl,4β,14α-dimethyl-cholesta-7,24-dien-3-ol], for which, on RORγ [6], the EC50 is 150 to 500 nM. Further, the “RORγ reporter activity in mammalian cells” value on RORγ [1] is listed as “no activity”. Take `CC(C)=CCC[C@@H](C)[C@H]1CC[C@H]2C3=C(CC[C@]12C)[C@@]1(C)CCC(O)C(C)(C)C1CC3` (stereo partly drawn) [T-MAS, 4α,4β-dimethyl-cholesta-8,24-dien-3-ol]: the “Binding to RORγ” value with RORγ LBD [7] is “bind very weakly if at all”. `CC(C)=CCC[C@@H](C)[C@H]1CC[C@@]2(C)C3=C(CC[C@]12C)[C@@]1(C)CC[C@H](O)C(C)(C)[C@@H]1CC3` [lanosterol, 14α,4α,4β-trimethyl-cholesta-8,24-dien-3-ol]: the entries for the “RORγ reporter activity in insect cells” value on RORγ [6] (higher concentrations) and at RORγ [6] (physiological concentrations (1 μM)) were “significant RORγ reporter activity” and “little to no activity”, respectively. Take `CC(C)CCC[C@@H](C)[C@H]1CC[C@H]2[C@@H]3CC=C4C[C@@H](O)CC[C@]4(C)[C@H]3CC[C@]12C` [cholesterol, reference compound]: the “Th17 polarization defect of Sc4mol-/- T cells” value in assay [4] (supplementation of media) was “could not be alleviated”.

In the case of `CC[C@H](C)C(=O)O[C@H]1C[C@@H](C)C=C2C=C[C@H](C)[C@H](CC[C@@H]3C[C@@H](O)CC(=O)O3)[C@H]21` [lovastatin], the “RORγ reporter activity in U937ROR cells” value in assay [8] was “inhibited in a dose dependent fashion”. For `CC(C)=CCC[C@@H](C)[C@H]1CC=C2C3=C(CC[C@@]21C)[C@@]1(C)CCC(O)C(C)(C)C1CC3` (stereo partly drawn) [FF-MAS, 4α,4β-dimethyl-cholesta-8,14,24-trien-3-ol, reference compound], the “RORγ reporter activity in mammalian cells” value on RORγ [1] is “weak agonist”.

On to `CC(C)CCC[C@@H](C)[C@H]1CC[C@H]2C3=CCC4[C@H](C(=O)O)[C@@H](O)CC[C@]4(C)[C@H]3CC[C@]12C` (stereo partly drawn) [4ACD7, 4α-carboxy-cholest-7-en-3β-ol], for which the “Co-activator peptide recruitment to RORγ” value in the assay on RORγ LBD [2] is “promote the recruitment”. In the assay on RORγ LBD [3], the “Thermal stability of the RORγ LBD” value is “increase stability”. In the case of `C=CCN(C)CCCCCCOc1ccc(C(=O)c2ccc(Br)cc2)c(F)c1.O=C(O)/C=C/C(=O)O` [Ro 48-8071 fumarate], the “RORγ reporter activity in U937ROR cells” value in assay [8] was “inhibited in a dose dependent fashion”.
